One block for each compound: values may come before it.
Key:
[1] = Displacement of [3H]DTG from sigma 2 receptor in rat liver membrane after 120 mins; format: cell membranes
How it was run: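 Rat liver membranes (~300 µg protein) incubated with ~5 nM [3H]DTG plus 1 µM (+)-pentazocine to mask σ1 sites, 120 min at room temperature; 10 µM haloperidol defines nonspecific binding; filtration and scintillation counting. One-site nonlinear regression IC50, converted to Ki by Cheng-Prusoff; mean ± SEM.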

[2] = Selectivity for rat liver sigma 2 receptor over guinea pig brain sigma 1 receptor
[3] = target: Sigma non-opioid intracellular receptor 1 (Cavia porcellus, UniProt Q60492); assay: Displacement of [3H](+)-pentazocine from sigma 1 receptor in guinea pig brain membrane after 90 mins; format: cell membranes
How it was run: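 Guinea pig brain membranes (~300 µg protein) with ~5 nM [3H](+)-pentazocine, 90 min at room temperature; nonspecific binding with 10 µM haloperidol; stopped with ice-cold Tris/NaCl buffer, filtered, scintillation counted. IC50 by nonlinear regression, one-site fit; Ki by Cheng-Prusoff, mean ± SEM.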

[4] = Tumor to fat ratio of the drug in mouse EMT6 tumor bearing BALB/c mouse at 10 to 20 uCi after 2 hrs; format: ADME
How it was run: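 Tumor-bearing female Balb/c mice (EMT-6 s.c. allograft, ~0.2 cm3) given 10-20 µCi 18F tracer in saline i.v. via tail vein; ≥4 per group; killed 120 min later. Tissues weighed and gamma-counted; ratio = tumor %ID/g divided by that organ's %ID/g.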

Blood [5] = assay: Biodistribution in blood of mouse EMT6 tumor bearing BALB/c mouse at 10 to 20 uCi after 5 mins; format: ADME, organism-based; settings: in vivo
How it was run: (§1)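 EMT-6 cells (5×10^5 in 100 µL PBS) implanted s.c. in scapular region of female Balb/c mice (~2 months, 17-22 g); studied 7-10 days later at ~0.2 cm3 tumor. 18F tracer 10-20 µCi in 100-150 µL saline via tail vein; ≥4 mice per time point; tissue removed at sacrifice, weighed, gamma-counted; %ID/g calculated.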

Blood [6] = assay: Biodistribution in blood of mouse EMT6 tumor bearing BALB/c mouse at 10 to 20 uCi after 30 mins; format: ADME, organism-based; settings: in vivo, 0.5 h; how it was run: as §1
Blood [7] = assay: Biodistribution in blood of mouse EMT6 tumor bearing BALB/c mouse at 10 to 20 uCi after 60 mins; format: ADME, organism-based; settings: in vivo, 1 h; how it was run: as §1
Blood [8] = assay: Biodistribution in blood of mouse EMT6 tumor bearing BALB/c mouse at 10 to 20 uCi after 120 mins; format: ADME, organism-based; settings: in vivo, 2 h; how it was run: as §1
Lung [9] = assay: Biodistribution in lung of mouse EMT6 tumor bearing BALB/c mouse at 10 to 20 uCi after 5 mins; format: ADME, organism-based; settings: in vivo; how it was run: as §1
Lung [10] = assay: Biodistribution in lung of mouse EMT6 tumor bearing BALB/c mouse at 10 to 20 uCi after 30 mins; format: ADME, organism-based; settings: in vivo, 0.5 h; how it was run: as §1
Lung [11] = assay: Biodistribution in lung of mouse EMT6 tumor bearing BALB/c mouse at 10 to 20 uCi after 60 mins; format: ADME, organism-based; settings: in vivo, 1 h; how it was run: as §1
Lung [12] = assay: Biodistribution in lung of mouse EMT6 tumor bearing BALB/c mouse at 10 to 20 uCi after 120 mins; format: ADME, organism-based; settings: in vivo, 2 h; how it was run: as §1
Liver [13] = assay: Biodistribution in liver of mouse EMT6 tumor bearing BALB/c mouse at 10 to 20 uCi after 5 mins; format: ADME, organism-based; settings: in vivo; how it was run: as §1
Liver [14] = assay: Biodistribution in liver of mouse EMT6 tumor bearing BALB/c mouse at 10 to 20 uCi after 30 mins; format: ADME, organism-based; settings: in vivo, 0.5 h; how it was run: as §1
Liver [15] = assay: Biodistribution in liver of mouse EMT6 tumor bearing BALB/c mouse at 10 to 20 uCi after 60 mins; format: ADME, organism-based; settings: in vivo, 1 h; how it was run: as §1
Liver [16] = assay: Biodistribution in liver of mouse EMT6 tumor bearing BALB/c mouse at 10 to 20 uCi after 120 mins; format: ADME, organism-based; settings: in vivo, 2 h; how it was run: as §1
Kidney [17] = assay: Biodistribution in kidney of mouse EMT6 tumor bearing BALB/c mouse at 10 to 20 uCi after 5 mins; format: ADME, organism-based; settings: in vivo; how it was run: as §1
Kidney [18] = assay: Biodistribution in kidney of mouse EMT6 tumor bearing BALB/c mouse at 10 to 20 uCi after 30 mins; format: ADME, organism-based; settings: in vivo, 0.5 h; how it was run: as §1
Kidney [19] = assay: Biodistribution in kidney of mouse EMT6 tumor bearing BALB/c mouse at 10 to 20 uCi after 60 mins; format: ADME, organism-based; settings: in vivo, 1 h; how it was run: as §1
Kidney [20] = assay: Biodistribution in kidney of mouse EMT6 tumor bearing BALB/c mouse at 10 to 20 uCi after 120 mins; format: ADME, organism-based; settings: in vivo, 2 h; how it was run: as §1
Muscle tissue [21] = assay: Biodistribution in muscle of EMT6 tumor bearing BALB/c mouse at 10 to 20 uCi after 5 mins; format: ADME, organism-based; settings: in vivo; how it was run: as §1
Muscle tissue [22] = assay: Biodistribution in muscle of mouse EMT6 tumor bearing BALB/c mouse at 10 to 20 uCi after 30 mins; format: ADME, organism-based; settings: in vivo, 0.5 h; how it was run: as §1
Muscle tissue [23] = assay: Biodistribution in muscle of mouse EMT6 tumor bearing BALB/c mouse at 10 to 20 uCi after 60 mins; format: ADME, organism-based; settings: in vivo, 1 h; how it was run: as §1
Muscle tissue [24] = assay: Biodistribution in muscle of mouse EMT6 tumor bearing BALB/c mouse at 10 to 20 uCi after 120 mins; format: ADME, organism-based; settings: in vivo, 2 h; how it was run: as §1
Adipose tissue [25] = assay: Biodistribution in fat of mouse EMT6 tumor bearing BALB/c mouse at 10 to 20 uCi after 5 mins; format: ADME, organism-based; settings: in vivo; how it was run: as §1
Adipose tissue [26] = assay: Biodistribution in fat of mouse EMT6 tumor bearing BALB/c mouse at 10 to 20 uCi after 30 mins; format: ADME, organism-based; settings: in vivo, 0.5 h; how it was run: as §1
Adipose tissue [27] = assay: Biodistribution in fat of mouse EMT6 tumor bearing BALB/c mouse at 10 to 20 uCi after 60 mins; format: ADME, organism-based; settings: in vivo, 1 h; how it was run: as §1
Adipose tissue [28] = assay: Biodistribution in fat of mouse EMT6 tumor bearing BALB/c mouse at 10 to 20 uCi after 120 mins; format: ADME, organism-based; settings: in vivo, 2 h; how it was run: as §1
Heart [29] = assay: Biodistribution in heart of mouse EMT6 tumor bearing BALB/c mouse at 10 to 20 uCi after 5 mins; format: ADME, organism-based; settings: in vivo; how it was run: as §1
Heart [30] = assay: Biodistribution in heart of mouse EMT6 tumor bearing BALB/c mouse at 10 to 20 uCi after 30 mins; format: ADME, organism-based; settings: in vivo, 0.5 h; how it was run: as §1
Heart [31] = assay: Biodistribution in heart of mouse EMT6 tumor bearing BALB/c mouse at 10 to 20 uCi after 60 mins; format: ADME, organism-based; settings: in vivo, 1 h; how it was run: as §1
Heart [32] = assay: Biodistribution in heart of EMT6 tumor bearing BALB/c mouse at 10 to 20 uCi after 120 mins; format: ADME, organism-based; settings: in vivo, 2 h; how it was run: as §1
Brain [33] = assay: Biodistribution in brain of EMT6 tumor bearing BALB/c mouse at 10 to 20 uCi after 5 mins; format: ADME, organism-based; settings: in vivo; how it was run: as §1
Brain [34] = assay: Biodistribution in brain of EMT6 tumor bearing BALB/c mouse at 10 to 20 uCi after 30 mins; format: ADME, organism-based; settings: in vivo, 0.5 h; how it was run: as §1
Brain [35] = assay: Biodistribution in brain of EMT6 tumor bearing BALB/c mouse at 10 to 20 uCi after 60 mins; format: ADME, organism-based; settings: in vivo, 1 h; how it was run: as §1
Brain [36] = assay: Biodistribution in brain of mouse EMT6 tumor bearing BALB/c mouse at 10 to 20 uCi after 120 mins; format: ADME, organism-based; settings: in vivo, 2 h; how it was run: as §1
Bone [37] = assay: Biodistribution in bone of mouse EMT6 tumor bearing BALB/c mouse at 10 to 20 uCi after 5 mins; format: ADME, organism-based, Bone element; settings: in vivo; how it was run: as §1
Bone [38] = assay: Biodistribution in bone of mouse EMT6 tumor bearing BALB/c mouse at 10 to 20 uCi after 30 mins; format: ADME, organism-based, Bone element; settings: in vivo, 0.5 h; how it was run: as §1
Bone [39] = assay: Biodistribution in bone of mouse EMT6 tumor bearing BALB/c mouse at 10 to 20 uCi after 60 mins; format: ADME, organism-based, Bone element; settings: in vivo, 1 h; how it was run: as §1
Bone [40] = assay: Biodistribution in bone of mouse EMT6 tumor bearing BALB/c mouse at 10 to 20 uCi after 120 mins; format: ADME, organism-based, Bone element; settings: in vivo, 2 h; how it was run: as §1
EMT6 [41] = assay: Biodistribution in tumor of mouse EMT6 tumor bearing BALB/c mouse at 10 to 20 uCi after 5 mins; format: ADME, organism-based; settings: emt6, 5 min; how it was run: as §1
EMT6 [42] = assay: Biodistribution in tumor of EMT6 tumor bearing BALB/c mouse 10 to 20 uCi after 30 mins; format: ADME, organism-based; settings: emt6, 0.5 h; how it was run: as §1
EMT6 [43] = assay: Biodistribution in tumor of mouse EMT6 tumor bearing BALB/c mouse at 10 to 20 uCi after 60 mins; format: ADME, organism-based; settings: emt6, 1 h; how it was run: as §1
EMT6 [44] = assay: Biodistribution in tumor of mouse EMT6 tumor bearing BALB/c mouse at 10 to 20 uCi after 120 mins; format: ADME, organism-based; settings: emt6, 2 h; how it was run: as §1

Sequence of Sigma non-opioid intracellular receptor 1 (Q60492 whole entry): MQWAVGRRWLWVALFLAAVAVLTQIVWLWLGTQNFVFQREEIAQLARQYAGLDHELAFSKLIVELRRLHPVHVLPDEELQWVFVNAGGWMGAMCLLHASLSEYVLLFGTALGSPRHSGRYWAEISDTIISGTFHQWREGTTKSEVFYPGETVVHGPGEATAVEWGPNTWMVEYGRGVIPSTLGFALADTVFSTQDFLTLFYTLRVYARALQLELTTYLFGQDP

Ki [1]: 0.65 nM
Ratio Ki [2]: 1660
SMILES: COc1cc2c(cc1OC)CN(CCCCNC(=O)c1cc(Br)ccc1OCCF)CC2

Ki [3]: 15300 nM
Ki [1]: 386 nM
Ratio Ki [2]: 40
SMILES: COc1cc2c(cc1OC)CN(CCCCNC(=O)c1cc(Br)cc(OC)c1OCCF)CC2

Ratio [4]: 6
Drug uptake (Blood [5]): 3.57 % ID/g
Drug uptake (Blood [6]): 2.81 % ID/g
Drug uptake (Blood [7]): 1.69 % ID/g
Drug uptake (Blood [8]): 0.52 % ID/g
Drug uptake (Lung [9]): 12.08 % ID/g
Drug uptake (Lung [10]): 3.08 % ID/g
Drug uptake (Lung [11]): 1.6 % ID/g
Drug uptake (Lung [12]): 0.51 % ID/g
Drug uptake (Liver [13]): 32.6 % ID/g
Drug uptake (Liver [14]): 13.12 % ID/g
Drug uptake (Liver [15]): 5.69 % ID/g
Drug uptake (Liver [16]): 2.3 % ID/g
Drug uptake (Kidney [17]): 42.94 % ID/g
Drug uptake (Kidney [18]): 17.55 % ID/g
Drug uptake (Kidney [19]): 6.92 % ID/g
Drug uptake (Kidney [20]): 1.12 % ID/g
Drug uptake (Muscle tissue [21]): 1.95 % ID/g
Drug uptake (Muscle tissue [22]): 0.98 % ID/g
Drug uptake (Muscle tissue [23]): 0.58 % ID/g
Drug uptake (Muscle tissue [24]): 0.28 % ID/g
Drug uptake (Adipose tissue [25]): 2.85 % ID/g
Drug uptake (Adipose tissue [26]): 0.96 % ID/g
Drug uptake (Adipose tissue [27]): 0.38 % ID/g
Drug uptake (Adipose tissue [28]): 0.15 % ID/g
Drug uptake (Heart [29]): 3.74 % ID/g
Drug uptake (Heart [30]): 1.55 % ID/g
Drug uptake (Heart [31]): 1.04 % ID/g
Drug uptake (Heart [32]): 0.4 % ID/g
Drug uptake (Brain [33]): 1.09 % ID/g
Drug uptake (Brain [34]): 0.4 % ID/g
Drug uptake (Brain [35]): 0.32 % ID/g
Drug uptake (Brain [36]): 0.2 % ID/g
Drug uptake (Bone [37]): 2.9 % ID/g
Drug uptake (Bone [38]): 1.17 % ID/g
Drug uptake (Bone [39]): 1.12 % ID/g
Drug uptake (Bone [40]): 1.28 % ID/g
Drug uptake (EMT6 [41]): 3.28 % ID/g
Drug uptake (EMT6 [42]): 2.59 % ID/g
Drug uptake (EMT6 [43]): 2.09 % ID/g
Drug uptake (EMT6 [44]): 0.96 % ID/g
SMILES: COc1cc2c(cc1OC)CN(CCCCNC(=O)c1cc(Br)ccc1OCC[18F])CC2

Ki [1]: 0.26 nM
Ratio Ki [2]: 8190
SMILES: COc1cc2c(cc1OC)CN(CCCCNC(=O)c1cc(I)cc(OC)c1OCCF)CC2
